Assays:
[1] = tested on: Long Evans rat eyes; assay: Clinical examination, OCT imaging and ERG after 28-day once-daily eye drop; format: in vivo
[2] = tested on: rat eyes; assay: Histology and immunohistochemistry; format: in vivo; conditions: once-daily 10% eye drop, 14 and 28 days
In short: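 Rats received 5 µL of 10% test compound drops once daily in one eye, PBS in the other. Eyes were taken at days 14 and 28, fixed overnight in 4% paraformaldehyde at 4°C, frozen and cut into 12 µm sections. Stains: H&E; cleaved caspase-3 (5% BSA block, primary 1:200 2 h, Alexa 488 secondary 1:400 1 h, DAPI) with caspase-3+ DAPI+ cells scored; TUNEL with DNase I-treated positive control. Mean ± SEM, two-way ANOVA/Sidak.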

[3] = Maximum solubility / achievable concentration in solution; format: physicochemical
[4] = tested on: axial elongation; conditions: topical, chick; ref 25 (Thomson et al.); cited from earlier work
[5] = rat, once-daily 10% eye drop, 14 and 28 days

Compound | Rat behavior (activity levels, aggression, feeding pattern, weight gain) ([1]; 28-day once-daily topical 10%) | ERG A- and B-wave amplitude vs control eyes [1, 5] | OCT retinal structure [1, 5] | Hematoxylin and eosin staining of retina (inflammation) [2] | Number of cleaved caspase-3+ DAPI+ cells vs control (apoptosis) [2] | TUNEL staining (apoptosis) [2] | Maximum solubility ([3]; PBS, pH 7.4) [%] | Maximum concentration achievable ([3]; distilled water) [%] | EC50 for a reduction of axial elongation [4] [%]
CCOC(=O)[C@@H](N)Cc1ccc(O)c(O)c1 [etilevodopa] | no obvious changes in rat behavior | no statistically significant difference in A- or B-wave amplitudes | did not demonstrate any qualitative structural changes | no infiltration of inflammatory cells, fibrosis or morphological changes | no statistically significant change | no TUNEL^+ DAPI^+ cells observed | 10 |  | 
N[C@@H](Cc1ccc(O)c(O)c1)C(=O)O [levodopa] |  |  |  |  |  |  |  | 0.5 | 0.05

— publication PMC8496415 (Translational Vision Science & Technology, 2021)
